Reference: ChEMBL document CHEMBL1123589, “Phenylpiperazine-based radiopharmaceuticals for brain imaging. 3. Synthesis and evaluation of radioiodinated 1-alkyl-4-phenylpiperazines” (J Med Chem, 1987)
“And” between values parts separate entries of the source, which are not always exact repeats. Equal values may be shown once.

Tests used:
Conditions in all cases: in vivo
Canis familiaris [1] = assay: The biodistribution of the [131I]-labeled compound in dog (mass= 5.7 kg), 2 hr after intravenous injection was evaluated in brain (ID.kg/g); type: ADME, organism-based, Canis lupus familiaris
Summary of the method: (§1)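 One female dog (5.7 kg) premedicated im with acepromazine maleate, then anesthetized iv with sodium nembutal/saline (1:1). Given 1.0 mCi iv of ¹³¹I-labeled agent. Killed 2 h post-dose with iv nembutal. Tissues excised, weighed and counted; blood, fat and muscle masses estimated as 7.5%, 27.5% and 40% of body weight. Expressed as % ID/organ and % ID·kg/g.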

Canis familiaris [2] = assay: The biodistribution of the [131I]-labeled compound in dog (mass= 5.7 kg), 2 hr after intravenous injection was evaluated in cerebellum (ID.kg/g); type: ADME, organism-based, Canis lupus familiaris; summary of the method: as §1
Canis familiaris [3] = assay: The biodistribution of the [131I]-labeled compound in dog (mass= 5.7 kg), 2 hr after intravenous injection was evaluated in cortex; type: ADME, organism-based, Canis lupus familiaris; summary of the method: as §1
Canis familiaris [4] = assay: The biodistribution of the [131I]-labeled compound in dog (mass= 5.7 kg), 2 hr after intravenous injection was evaluated in cortex (ID.kg/g); type: ADME, organism-based, Canis lupus familiaris; summary of the method: as §1
Canis familiaris [5] = assay: The biodistribution of the [131I]-labeled compound in dog (mass= 5.7 kg), 2 hr after intravenous injection was evaluated in fat (ID.kg/g); type: ADME, organism-based, Canis lupus familiaris, Adipose tissue; summary of the method: as §1
Rattus norvegicus [6] = assay: The biodistribution of the [125I]-labeled compound in rats after intravenous injection was evaluated in adrenal at 4.00 hrs; value ranges from 0.81-1.19 (ID.kg/g); type: ADME, organism-based
Summary of the method: (§2)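 Male Sprague-Dawley rats (250–300 g) under ether anesthesia were given an iv injection of no-carrier-added 125I-labelled agent (10–15 μCi in 0.1 mL saline). The agent was iodinated with chloramine-T in acetate buffer and purified by C-18 HPLC. Groups of N = 3 were killed at 0.25, 1 and 4 h. Blood and tissues were weighed and γ-counted. Values are % ID·kg/g, mean (range).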

Rattus norvegicus [7] = assay: The biodistribution of the [125I]-labeled compound in rats after intravenous injection was evaluated in blood at 0.25 hrs (ID.kg/g); type: ADME, organism-based; summary of the method: as §2
Rattus norvegicus [8] = assay: The biodistribution of the [125I]-labeled compound in rats after intravenous injection was evaluated in heart at 1.00 hrs; value ranges from 0.26-0.37 (ID.kg/g); type: ADME, organism-based
Summary of the method: (§3)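 Male Sprague-Dawley rats (250–300 g), under ether anesthesia, given 10–15 μCi of the NCA ¹²⁵I-labeled agent iv in 0.1 mL saline. Groups of N = 3 were killed at 0.25, 1 or 4 h. Blood and tissues were removed, weighed and counted in a γ-well scintillation counter. Values are mean % ID·kg/g (range).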

Rattus norvegicus [9] = assay: The biodistribution of the [125I]-labeled compound in rats after intravenous injection was evaluated in lung at 4.00 hrs; value ranges from 0.45-0.67 (ID.kg/g); type: ADME, organism-based; summary of the method: as §3
Rattus norvegicus [10] = assay: The biodistribution of the [125I]-labeled compound in rats after intravenous injection was evaluated in muscle at 0.25 hrs (ID.kg/g); type: ADME, organism-based, Muscle tissue
Summary of the method: (§4)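 Male Sprague-Dawley rats (250–300 g) under ether anesthesia given iv 0.1 mL saline containing 10–15 μCi of NCA ¹²⁵I-labeled agent (chloramine-T iodination, HPLC-purified). Groups of 3 killed at 0.25, 1 and 4 h. Blood and tissues excised, weighed and γ-counted. Values are mean (range) of % injected dose × body mass (kg) per gram of tissue.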

Rattus norvegicus [11] = assay: The biodistribution of the [125I]-labeled compound in rats after intravenous injection was evaluated in muscle at 4.00 hrs; value ranges from 0.03-0.04 (ID.kg/g); type: ADME, organism-based, Muscle tissue; summary of the method: as §4
Canis familiaris [12] = assay: The biodistribution of the [131I]-labeled compound in dog (mass= 5.7 kg), 2 hr after intravenous injection was evaluated in heart (ID.kg/g); type: ADME, organism-based, Canis lupus familiaris; summary of the method: as §1
Canis familiaris [13] = assay: The biodistribution of the [131I]-labeled compound in dog (mass= 5.7 kg), 2 hr after intravenous injection was evaluated in kidney; type: ADME, organism-based, Canis lupus familiaris; summary of the method: as §1
Canis familiaris [14] = assay: The biodistribution of the [131I]-labeled compound in dog (mass= 5.7 kg), 2 hr after intravenous injection was evaluated in liver (ID.kg/g); type: ADME, organism-based, Canis lupus familiaris; summary of the method: as §1
Canis familiaris [15] = assay: The biodistribution of the [131I]-labeled compound in dog (mass= 5.7 kg), 2 hr after intravenous injection was evaluated in lung (ID.kg/g); type: ADME, organism-based, Canis lupus familiaris; summary of the method: as §1
Canis familiaris [16] = assay: The biodistribution of the [131I]-labeled compound in dog (mass= 5.7 kg), 2 hr after intravenous injection was evaluated in thyroid (ID.kg/g); type: ADME, organism-based, Canis lupus familiaris, Thyroid gland; summary of the method: as §1
Rattus norvegicus [17] = assay: The biodistribution of the [125I]-labeled compound in rats after intravenous injection was evaluated in thyroid at 4.00 hrs; value ranges from 4.85-5.46 (ID.kg/g); type: ADME, organism-based, Thyroid gland; summary of the method: as §4
Canis familiaris [18] = assay: The biodistribution of the [131I]-labeled compound in dog (mass= 5.7 kg), 2 hr after intravenous injection was evaluated in blood (ID.kg/g); type: ADME, organism-based, Canis lupus familiaris; summary of the method: as §1
Rattus norvegicus [19] = assay: The biodistribution of the [125I]-labeled compound in rats after intravenous injection was evaluated in brain at 4.00 hrs; value ranges from 0.25-0.41 (ID.kg/g); type: ADME, organism-based; summary of the method: as §2
Rattus norvegicus [20] = assay: The biodistribution of the [125I]-labeled compound in rats after intravenous injection was evaluated in fat at 0.25 hr; value ranges from 0.03-0.05 (ID.kg/g); type: ADME, organism-based, Adipose tissue; summary of the method: as §2
Rattus norvegicus [21] = assay: The biodistribution of the [125I]-labeled compound in rats after intravenous injection was evaluated in fat at 1.00 hrs (ID.kg/g); type: ADME, organism-based, Adipose tissue; summary of the method: as §2
Rattus norvegicus [22] = assay: The biodistribution of the [125I]-labeled compound in rats after intravenous injection was evaluated in brain at 0.25 hrs; value ranges from 0.32-0.38 (ID.kg/g); type: ADME, organism-based; summary of the method: as §2
Rattus norvegicus [23] = assay: The biodistribution of the [125I]-labeled compound in rats after intravenous injection was evaluated in kidney at 1.00 hrs; value ranges from 0.52-0.61 (ID.kg/g); type: ADME, organism-based; summary of the method: as §3
Rattus norvegicus [24] = assay: The biodistribution of the [125I]-labeled compound in rats after intravenous injection was evaluated in kidney at 4.00 hrs; value ranges from 0.32-0.42 (ID.kg/g); type: ADME, organism-based; summary of the method: as §3
Rattus norvegicus [25] = assay: The biodistribution of the [125I]-labeled compound in rats after intravenous injection was evaluated in liver at 4.00 hrs; value ranges from 0.40-0.52 (ID.kg/g); type: ADME, organism-based; summary of the method: as §3
Rattus norvegicus [26] = assay: The biodistribution of the [125I]-labeled compound in rats after intravenous injection was evaluated in lung at 1.00 hrs; value ranges from 1.20-1.42( ID.kg/g); type: ADME, organism-based; summary of the method: as §3
Rattus norvegicus [27] = assay: The biodistribution of the [125I]-labeled compound in rats after intravenous injection was evaluated in heart at 4.00 hrs; value ranges from 0.11-0.15 (ID.kg/g); type: ADME, organism-based; summary of the method: as §3
Rattus norvegicus [28] = assay: The biodistribution of the [125I]-labeled compound in rats after intravenous injection was evaluated in kidney at 0.25 hr; value ranges from 0.48-0.58 (ID.kg/g); type: ADME, organism-based; summary of the method: as §3
Canis familiaris [29] = assay: The biodistribution of the [131I]-labeled compound in dog (mass= 5.7 kg), 2 hr after intravenous injection was evaluated in cerebellum; type: ADME, organism-based, Canis lupus familiaris; summary of the method: as §1
Rattus norvegicus [30] = assay: The biodistribution of the [125I]-labeled compound in rats after intravenous injection was evaluated in muscle at 1.00 hrs (ID.kg/g); type: ADME, organism-based, Muscle tissue; summary of the method: as §4

**Q.** What does the source list for `CCCCN1CCN(c2ccc(I)cc2)CC1`?
**A.** Biodistribution (Canis familiaris [1]): 1.824% and 0.165%; Biodistribution (Canis familiaris [2]): 0.165%; Biodistribution (Canis familiaris [3]): 0.1%; Biodistribution (Canis familiaris [4]): 0.171%; Biodistribution (Canis familiaris [5]): 9.41% and 0.034%; Biodistribution (Rattus norvegicus [6]): 1.19%; Biodistribution (Rattus norvegicus [7]): 0.01 % ID·kg/g; Biodistribution (Rattus norvegicus [8]): 0.37%; Biodistribution (Rattus norvegicus [9]): 0.67%; Biodistribution (Rattus norvegicus [10]): 0.03 % ID·kg/g; Biodistribution (Rattus norvegicus [11]): 0.04%; Biodistribution (Canis familiaris [12]): 0.85%; Biodistribution (Canis familiaris [13]): 0.88%; Biodistribution (Canis familiaris [14]): 6.68% and 1.88%; Biodistribution (Canis familiaris [15]): 1.287% and 0.143%; Biodistribution (Canis familiaris [16]): 0.032% and 0.342%; Biodistribution (Rattus norvegicus [17]): 5.46%; Biodistribution (Canis familiaris [18]): 1.072% and 0.148%; Biodistribution (Rattus norvegicus [19]): 0.41%; Biodistribution (Rattus norvegicus [20]): 0.05%; Biodistribution (Rattus norvegicus [21]): 0.01 % ID·kg/g; Biodistribution (Rattus norvegicus [22]): 0.38%; Biodistribution (Rattus norvegicus [23]): 0.61%; Biodistribution (Rattus norvegicus [24]): 0.42%; Biodistribution (Rattus norvegicus [25]): 0.52%; Biodistribution (Rattus norvegicus [26]): 1.42%; Biodistribution (Rattus norvegicus [27]): 0.15%; Biodistribution (Rattus norvegicus [28]): 0.58%; Biodistribution (Canis familiaris [29]): 1.571%; Biodistribution (Rattus norvegicus [30]): 0.04 %ID·kg/g
